{"data": "Measurements from different studies", "note": "Compare with care: the assays were run in different laboratories."}
{"SMILES": "COc1ccnc(-c2nc3ccccn3c2Nc2ccc(F)cc2)c1", "test": "metabolic stability", "system": "rat, hepatocytes", "quantity": "hepatocyte CLint", "value": "190 µL/min/10⁶ cells"}
{"SMILES": "c1cnc2ccc(Nc3nc(NC4CC4)c4nc[nH]c4n3)cc2c1", "system": "human, plasma", "conditions": "oral, 100 mg/m², patients", "quantity": "CL/F", "value": "35.1 L/h"}
{"SMILES": "Cc1ccc(C(=O)N(CCCN)[C@@H](c2oc3cc(Cl)ccc3c(=O)c2Cc2ccccc2)C(C)C)cc1", "system": "human, plasma", "conditions": "intravenous, 2 mg/m², single dose, patients, infusion", "quantity": "clearance", "value": "26.6 mL/min"}
{"SMILES": "OC[C@H]1O[C@@H](c2ccc(Cl)c(Cc3ccc(O[C@H]4CCOC4)cc3)c2)[C@H](O)[C@@H](O)[C@@H]1O", "system": "human, urine", "conditions": "oral, 10 mg, single dose", "quantity": "renal clearance", "value": "24.5 mL/min"}
{"SMILES": "c1ccc(C2CCN(c3nc(-c4cnn5cccnc45)nc4ccccc34)C2)nc1 (stereo not shown)", "test": "metabolic stability", "system": "human, liver microsomes", "quantity": "microsomal CLint", "value": "47 µL/min/mg"}
{"SMILES": "CCNCCCNC/C=C\\CNCCCNCC", "system": "human, plasma", "conditions": "intravenous, 150 mg, patients, infusion", "quantity": "clearance", "value": "5910 mL/min"}
{"SMILES": "Fc1ccc(Nc2c(-c3cccc(F)n3)nc3ccccn23)cc1", "test": "metabolic stability", "system": "rat, hepatocytes", "quantity": "hepatocyte CLint", "value": "> 300 µL/min/10⁶ cells"}
{"SMILES": "COc1cc(C(=O)NC2CCN(C)CC2)c(F)cc1Nc1ncc(C(F)(F)F)c(Oc2cccc3c2C(=O)N(C)C3)n1", "system": "human, plasma", "conditions": "oral, 25 mg, multiple doses, once daily, patients", "quantity": "CL/F", "value": "8.34 L/h"}
{"SMILES": "c1ccc(-c2nc(NCc3nc4ccccc4o3)c3ccccc3n2)nc1", "test": "metabolic stability", "system": "human, liver microsomes", "quantity": "microsomal CLint", "value": "47 µL/min/mg"}
{"SMILES": "COc1cccnc1-c1nc2ccccn2c1Nc1ccc(F)cc1", "test": "metabolic stability", "system": "rat, hepatocytes", "quantity": "hepatocyte CLint", "value": "29 µL/min/10⁶ cells"}
